According to ChEMBL document CHEMBL1142655, “Cytotoxicity of cis-platinum(II) conjugate models. The effect of chelating arms and leaving groups on cytotoxicity: a quantitative structure-activity relationship approach” (J Med Chem, 2005):

Experiments:
[1] = system: A2780; experiment: Inhibitory concentration against human A2780 ovarian adenocarcinoma cell line; type: functional, cell-based
How it was run: (§1)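 Cells kept in RPMI1640 with 10% fetal calf serum, 2 mM L-glutamine and 1% antibiotics at 37 °C, 5% CO2. Cp8 subline was derived by chronic cisplatin exposure. 1 × 10^3 cells/well grew 24 h, then were exposed to 0-500 µM final for 120 h (DMSO ≤0.1% final). MTT was read after 3 h, A570. Run three times in quadruplicate. IC50 from nonlinear regression; mean ± SE.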

[2] = system: A2780; experiment: Inhibitory concentration against cisplatin-resistant A2780 human ovarian adenocarcinoma cell line; type: functional, cell-based; how it was run: as §1

Row | IC50 [1] [µM] | IC50 [2] [µM] | Substance
1 | 7.66 | 123 | CARBOPLATIN
2 | 1.37 | 45 | CISPLATIN
3 | 5.55 | 118 | DICHLORO(ETHYLENEDIAMINE) PLATINUM (II)
4 | 0.48 | 6.62 | OXALIPLATIN
